# Results taken from ChEMBL document CHEMBL3272141, “Potential long-acting anticonvulsants. 2. Synthesis and activity of succinimides containing an alkylating group on nitrogen or at the 3 position” (J Med Chem, 1977).
# Calls of active or inactive are those of the source. The rule behind the calls is not given here.
# Key:
# Mus musculus [1] = assay: Anticonvulsant activity against maximal electroshock-induced seizures in Carworth Farms No.1 mouse up to 300 mg/kg; format: functional, organism-based; parameters: dose 300 mg/kg
# In short: (§1)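 Male Carworth Farms No. 1 mice were used, with the highest dose tested being 300 mg/kg.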
# Mus musculus [2] = assay: Anticonvulsant activity against metrazole-induced seizures in Carworth Farms No.1 mouse up to 300 mg/kg; format: functional, organism-based; parameters: dose 300 mg/kg; in short: as §1
SMILES,Activity (Mus musculus [1]),Activity (Mus musculus [2])
O=C1CC(c2ccccc2)C(=O)N1CCc1ccccc1 (stereo not drawn),inactive,inactive
O=C(CCl)N1C(=O)CC(c2ccccc2)C1=O (stereo not drawn),inactive,inactive
O=C(O)/C=C\C(=O)NCCN1C(=O)CC(c2ccccc2)C1=O (stereo not drawn),inactive,inactive
O=C(CCl)NCCN1C(=O)CC(c2ccccc2)C1=O (stereo not drawn),inactive,inactive
O=C(O)/C=C\C(=O)Nc1ccc(CCN2C(=O)CC(c3ccccc3)C2=O)cc1 (stereo not drawn),inactive,inactive
O=C1C=CC(=O)N1CCN1C(=O)CC(c2ccccc2)C1=O (stereo not drawn),inactive,inactive
Nc1ccc(CCN2C(=O)CC(c3ccccc3)C2=O)cc1 (stereo not drawn),inactive,inactive
O=C(CCl)NCCCN1C(=O)CC(CCCNC(=O)CCl)(c2ccccc2)C1=O (stereo not drawn),inactive,inactive
NCCN1C(=O)CC(c2ccccc2)C1=O (stereo not drawn),inactive,inactive
CC(=O)Nc1ccc(CCN2C(=O)CC(c3ccccc3)C2=O)cc1 (stereo not drawn),inactive,inactive
O=C1CC(c2ccccc2)C(=O)N1CCc1ccc(N2C(=O)C=CC2=O)cc1 (stereo not drawn),inactive,inactive
O=C(CCl)Nc1ccc(CCN2C(=O)CC(c3ccccc3)C2=O)cc1 (stereo not drawn),inactive,inactive
N#CCN1C(=O)CC(c2ccccc2)C1=O (stereo not drawn),inactive,inactive
CN1C(=O)C(CCNC(=O)CCl)C(C)(c2ccccc2)C1=O (stereo not drawn),inactive,inactive
